FLuc inhib CS: firefly luciferase enzyme inhibitors, primary screen, artefact control for luciferase-based inhibitor screens, biochemical, luminescence, ATPLite; Luciferin 4-monooxygenase (Photinus pyralis), P08659; 10 min; inhibition, % at 10 µM; 1.5% of 200,000 active;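 active = inhibition above about 50% when tested at 10 µM, limit read from the data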
Target sequence (P08659 whole entry, looked up): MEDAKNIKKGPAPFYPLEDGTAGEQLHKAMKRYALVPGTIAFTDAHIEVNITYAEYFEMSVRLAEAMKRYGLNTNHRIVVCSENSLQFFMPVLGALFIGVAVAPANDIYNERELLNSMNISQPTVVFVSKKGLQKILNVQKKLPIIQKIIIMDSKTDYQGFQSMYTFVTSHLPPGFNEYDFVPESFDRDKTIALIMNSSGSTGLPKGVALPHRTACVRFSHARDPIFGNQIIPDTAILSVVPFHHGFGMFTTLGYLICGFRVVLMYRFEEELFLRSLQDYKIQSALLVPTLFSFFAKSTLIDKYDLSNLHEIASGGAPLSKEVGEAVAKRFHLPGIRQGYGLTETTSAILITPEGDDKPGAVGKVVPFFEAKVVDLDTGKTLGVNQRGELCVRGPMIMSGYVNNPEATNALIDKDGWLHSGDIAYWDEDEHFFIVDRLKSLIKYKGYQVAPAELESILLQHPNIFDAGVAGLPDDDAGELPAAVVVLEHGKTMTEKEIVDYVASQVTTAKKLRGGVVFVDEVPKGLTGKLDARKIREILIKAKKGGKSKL
C8 TRAIL sens: viability loss with TRAIL in NB7+C8 cells, primary screen, TRAIL sensitizer project, cell-based, ATPlite luminescence. inhibition (viability loss, TRAIL sensitization), % at 10 µM. 1% of 360,000 active;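 active = compounds causing at least 50% loss of cell viability in the single-dose screen, relative to plate controls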
FLuc act counter: FLuc activators, initial screening, artefact control for FLuc-dependent activation tests, biochemical, ATPlite luminescence. Luciferin 4-monooxygenase (Photinus pyralis), P08659. ATPlite luciferase biochemical, 10 min; 0 = ATP-free wells, 1 = DMSO control. activation factor at 10 µM. 200,000 tested, under 10 active;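 active = luciferase activation factor, scaled between plate controls, of at least 2 with compound at 10 µM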
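System: cell-free luciferase reagent; medium: PBS as buffer for the ATP substrate; doses: test compounds dosed from 2 mM stocks in 100% DMSO; incubation: 10 min, room temperature; measured by: luminescence from luciferase reaction; read-out: luciferase activation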
PPC-1+TRAIL kill: compounds killing PPC-1 cancer cells with TRAIL present, primary screen, TRAIL potentiator project, ATPLite luminescence, uHTS; AID 1443, 2008; cell killing (% activity), % at 4 µM or 5 µM; PPC-1 cells + TRAIL, ATPLite viability luminescence; 0.41% of 220,000 active;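 active = cell killing above 50% in the first pass at 4 µM, then a duplicate retest at 5 µM averaging 50% or more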
Hits are given with their value; n = inactive; x = no result shown. Hits are enriched below; roughly 1.5% of the tested compounds scored in any of these assays.

SMILES	FLuc inhib CS	C8 TRAIL sens	FLuc act counter	PPC-1+TRAIL kill
C#Cc1ccc([C@H]2C=C(C(=O)Nc3ccccc3)O[C@@H](OCc3ccc(CO)cc3)C2)cc1	x	88.6	x	n
CC(NC(=O)c1cc(S(=O)(=O)N(C)C)ccc1Cl)c1ccc(-n2ccnc2)cc1 (stereo unspecified)	x	n	x	x
CCC[C@@H](CNC)NC[C@H](Cc1ccccc1)NCCCCc1ccccc1	x	n	x	x
CCOc1cc(/C=N/N=C(/N)c2nonc2N)cc(Br)c1OCc1ccc(Cl)cc1	n	57	n	n
N/C(=N\OC(=O)C1CCCCC1)c1ccccn1	72.4	n	n	n
CC1CN/C(=C\C(=O)c2ccc(Cl)cc2)C(=O)N1 (stereo unspecified)	51.3	n	n	n
CCc1ccc2nc(N(CCCN(C)C)C(=O)c3ccc(S(=O)(=O)N4CCc5ccccc5C4)cc3)sc2c1	x	79.5	x	x
CCN1/C(=C/C(C)=C/c2sc3ccccc3[n+]2CC)Sc2ccccc21	n	50	n	n
c1ccc(-c2cc3cc4c(cc3cn2)OCO4)cc1	x	51	x	x
COc1ccccc1/C=C/C(=O)OCC(=O)N1c2ccccc2CC1C (stereo unspecified)	x	n	x	x
CCCc1cc(=O)[nH]c(SCC(=O)Nc2sc(C(N)=O)c(C)c2C(=O)OCCOC)n1	x	85.2	x	x
CCCCn1c(NS(=O)(=O)c2ccc(C)cc2)c(S(=O)(=O)c2ccccc2)c2nc3ccccc3nc21	n	77.8	n	n
COc1cc(CNCCc2ccc(S(N)(=O)=O)cc2)ccc1OCc1ccc(Cl)cc1	n	n	n	n
Fc1cccc(/C=N/Nc2ccccn2)c1	n	n	n	n
Cc1ccc2nc(-c3cccc(N)c3)[nH]c2c1	87.9	67.7	n	n
O=C(Nc1cccc(-c2ccc(N3CCOCC3)nn2)c1)c1ccc(Cl)cc1	x	n	x	x
O=C(CN1C(=O)NC2(CCCC2)C1=O)NNC(=O)c1ccc(Br)cc1	x	n	x	x
COC(=O)[C@]1(Cc2ccccc2)N[C@H](CN(C)C(=O)Nc2ccc(OC)cc2)[C@@H]2C(=O)N(Cc3ccccc3)C(=O)[C@@H]21	x	n	x	x
Cc1ccccc1CN1CCCC(C(=O)Nc2ccccc2Oc2cccnc2)C1 (stereo unspecified)	x	n	x	x
Cc1noc(-c2ccc(Cl)cc2)c1C(=O)O/N=C(\N)c1ccc(C(C)(C)C)cc1	x	94.4	x	n
Cc1cccnc1NC(=O)Cn1nc(-c2ccccc2)oc1=S	n	n	n	64
C/C(=N\NC(=O)c1cc2ccccc2cc1O)c1ccccn1	x	58.3	x	x
CC(C)N=C1NN=C(c2ccc(F)cc2)CS1	58.4	n	n	n
Cc1cccc(C(=O)N/C(=C\c2ccco2)C(=O)N2CCCC2)c1	x	n	x	x
CCOC(=O)C(C)(C)Sc1ncnc2nc[nH]c12	n	n	n	n
SMILES	FLuc inhib CS	C8 TRAIL sens	FLuc act counter	PPC-1+TRAIL kill
CC1=CN2C(=N)/C(=C/c3ccco3)C(=O)N=C2S1	91.7	57.8	n	n
CC(C)(C)c1ccc(C(=O)N2CCC2(C)C(=O)Nc2ccc3nc[nH]c3c2)cc1 (stereo unspecified)	x	n	x	x
CN=c1scc(-c2ccccc2F)n1/N=C/c1ccc(O)c(O)c1O	97.9	83.5	n	n
Cc1csc(NC(=O)CCCNC(=O)c2ccc(Cl)cc2)n1	x	n	x	x
C#Cc1ccc([C@@H]2C=C(C(=O)Nc3ccccc3)O[C@H](OCC)[C@H]2CCCO)cc1	n	79.5	n	n
O=C(NNC(=O)c1csc(N2CCOCC2)n1)c1cccnc1	x	n	x	x
N/C(=N\OCc1ccc([N+](=O)[O-])cc1)c1ccncc1	54.9	n	n	n
Cc1noc(/C=C/N(C)C)c1S(=O)(=O)N1CCCC(C(=O)Nc2ccccc2F)C1 (stereo unspecified)	x	n	x	x
O=c1oc2c(O)cccc2cc1-c1nc2ccccc2[nH]1	x	69.1	x	x
CCCOc1ccc(C(=O)Nc2ccc(Cl)cn2)cc1	53	n	n	n
COc1cc(-c2c(C#N)c(N)nc3[nH]c(=S)[nH]c(=O)c23)ccc1O	x	n	x	x
COc1cc2c(cc1OC)C(c1ccc(-c3ccccc3Cl)o1)=NCC2	62	n	n	n
COc1ccccc1NC(CC(=O)c1ccccc1)C(=O)OCC(=O)c1ccc(F)cc1 (stereo unspecified)	n	67.6	n	n
COc1ccc(N2C(N)=NC(N)=NC2(C)C)cc1	n	82.3	n	n
Cc1ccc(/C=N/Nc2nc3ccccc3s2)o1	60.3	n	n	n
O=C(Cc1cccs1)Nc1nc2c(s1)CCCC2	n	n	n	n
Cc1ccc(F)c(S(=O)(=O)NC(=O)C2(C)CCN2C(=O)CC2CCCCC2)c1 (stereo unspecified)	x	n	x	x
O=C(Nc1ccc2nc(-c3cccs3)[nH]c2c1)c1cccs1	61.3	n	n	n
COc1ccccc1NC(=O)CSc1ccc(-c2ccc(-n3ccnc3)cc2)nn1	x	51	x	x
COc1cccc(-c2nnc(-c3ccc(C)o3)o2)c1	86.4	57.7	n	n
Cc1ccccc1NC(=O)CSc1ccc(-c2ccc(-n3cccn3)cc2)nn1	x	n	x	x
COc1ccc(-c2nc(SCC(=O)Nc3cccc(S(N)(=O)=O)c3)n[nH]2)cc1	x	62	x	x
Cc1ccc(S(=O)(=O)n2cccc2C)cc1	x	n	x	x
CCOC(=O)NC(=O)CSc1nc(C)cc(C)c1C#N	n	72.1	n	n
O=C(Nc1ccc(F)cc1)c1nsc(Cl)c1Cl	n	n	n	n
SMILES	FLuc inhib CS	C8 TRAIL sens	FLuc act counter	PPC-1+TRAIL kill
CN(CC(=O)Nc1ccccc1Cl)C(=O)Cn1cnc2ccccc2c1=O	x	n	x	x
Nc1ccc(C(=O)NN2C(=O)[C@H](Cl)C2c2ccc(Cl)cc2)cc1 (stereo partly specified)	x	94.5	x	x
COc1ccc(C(=O)Nn2c(SCC(=O)N3CCC(C)CC3)nc3ccccc3c2=O)cc1	75.1	52.4	n	n
CCOC(=O)[C@]12CCC=C1N(Cc1ccc3c(c1)OCO3)C(=O)[C@H](CC(=O)NCC13CC4CC(CC(C4)C1)C3)C2	x	n	x	x
C=CCn1c(C)cc(C(=O)CSc2nc3ccccc3c(=O)[nH]2)c1C	n	n	n	n
Cc1cc(C(=O)Nc2sc3c(c2C#N)CCC(C)C3)no1 (stereo unspecified)	72.5	55.3	n	n
O=C(Nc1ccccc1Cl)c1cc(C2CCCN(C(=O)c3ccccc3)C2)on1 (stereo unspecified)	x	n	x	x
Cc1ccccc1Nc1cc2ccccc2c(=O)[nH]1	n	88.4	n	n
O=c1[nH]cnc2cc(-c3ccccc3)sc12	n	n	n	n
C=CCNC(=S)N/N=C/c1ccc(C(F)(F)F)cc1	51.7	51.0	n	n
O=C(N/N=C/c1cc(Br)ccc1O)C(c1ccncc1)N1CCOCC1 (stereo unspecified)	n	53	n	n
